Laboratory results reported in ChEMBL document CHEMBL4052605, “Lissoclibadin 1, a Polysulfur Aromatic Alkaloid from the Indonesian Ascidian Lissoclinum cf. badium, Induces Caspase-Dependent Apoptosis in Human Colon Cancer Cells and Suppresses Tumor Growth in Nude Mice” (J Nat Prod, 2017).
Calls of active or inactive are those of the source.

Experiments:
HCT-15 [1] = test: Antiproliferative activity against human HCT15 cells after 24 hrs by WST-1 assay; assay type: functional, cell-based; conditions: HCT-15, 24 h
Outline: (§1)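 WST-1 viability assay. Cells seeded at 5 × 10^3 per well and grown 24 h, then given lissoclibadins at 0.1−40 μM (etoposide 1.0−100 μM) in triplicate for 24 h. WST-1 added and absorbance read 4 h later at 450 nm, background subtracted at 650 nm. Viability expressed as % of control; IC50 taken as 50% inhibition of viability. Three experiments, mean ± SD.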

HeLa S3 [2] = test: Antiproliferative activity against human HeLaS3 cells after 24 hrs by WST-1 assay; assay type: functional, cell-based; conditions: HeLa S3, 24 h; outline: as §1
HCT-15 [3] = test: Antitumor activity against human HCT15 cells xenografted in BALB/c nu/nu athymic mouse assessed as tumor growth inhibition at 5 mg/kg administered intratumorally on day 0, 2, 4, 6, 8 and 10 measured up to 28 days; assay type: functional, organism-based
Outline: (§2)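 Female 6-week-old Balb/c nu/nu mice injected subcutaneously in the lower back with HCT-15 cells (1 × 10^8/mL) mixed 1:1 with Matrigel. Once tumors reached 50−100 mm3 (day 0), mice were randomized, 6 per group. Dosing was intratumoral in PBS with 5% DMSO and 5% glucose on days 0, 2, 4, 6, 8 and 10; controls received vehicle. Tumor volume (L×W×D×π/6) and body weight measured every other day to day 28.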

NCI-H28 [4] = test: Antiproliferative activity against human NCI-H28 cells assessed as nuclear chromatin condensation at 10 uM after 24 hrs by Hoechst-33258 staining-based fluorescent microscopic analysis; assay type: functional, cell-based
Outline: (§3)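 Cells at 5 × 10^4 cells/mL precultured 24 h, then treated 24 h (HCT-15 at 5 μM; HeLa-S3, MCF-7, NCI-H28 at 10 μM). Cells trypsinized, washed in PBS, fixed in 1.0% paraformaldehyde at 4 °C for 15 min, stained with 1 mg/mL Hoechst-33258 at 4 °C for 15 min. After washing, mounted in antifade reagent and examined by fluorescence microscopy.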

NCI-H28 [5] = test: Antiproliferative activity against human NCI-H28 cells after 24 hrs by WST-1 assay; assay type: functional, cell-based; conditions: NCI-H28, 24 h; outline: as §1
NCI-H28 [6] = test: Antiproliferative activity against human NCI-H28 cells assessed as nuclear fragmentation at 10 uM after 24 hrs by Hoechst-33258 staining-based fluorescent microscopic analysis; assay type: functional, cell-based; outline: as §3
NCI-H28 [7] = test: Antiproliferative activity against human NCI-H28 cells assessed as effect on cell adhesion up to 10 uM after 24 hrs by light microscopic analysis; assay type: functional, cell-based
Outline: (§4)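 Cancer cells treated with 0−10 μM and examined by light microscopy for changes in cell adhesion and morphology.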

MCF7 [8] = test: Antiproliferative activity against human MCF7 cells assessed as effect on cell adhesion after 24 hrs by light microscopic analysis; assay type: functional, cell-based; outline: as §4
HCT-15 [9] = test: Antiproliferative activity against human HCT15 cells assessed as nuclear chromatin condensation at 5 uM after 24 hrs by Hoechst-33258 staining-based fluorescent microscopic analysis; assay type: functional, cell-based; outline: as §3
HeLa S3 [10] = test: Antiproliferative activity against human HeLaS3 cells assessed as fragmentation of nuclei at 10 uM after 24 hrs by Hoechst-33258 staining-based fluorescent microscopic analysis; assay type: functional, cell-based; outline: as §3
HeLa S3 [11] = test: Antiproliferative activity against human HeLaS3 cells assessed as effect on cell adhesion up to 10 uM after 24 hrs by light microscopic analysis; assay type: functional, cell-based; outline: as §4
NCI-H28 [12] = test: Antiproliferative activity against human NCI-H28 cells assessed as effect on cell adhesion after 24 hrs by light microscopic analysis; assay type: functional, cell-based; outline: as §4
HCT-15 [13] = test: Antiproliferative activity against human HCT15 cells assessed as fragmentation of nuclei at 5 uM after 24 hrs by Hoechst-33258 staining-based fluorescent microscopic analysis; assay type: functional, cell-based; outline: as §3
HCT-15 [14] = test: Induction of apoptosis in human HCT15 cells assessed as effect on cell adhesion at 5 uM in presence of caspase-8 inhibitor z-IETD-fmk by light microscopic analysis; assay type: functional, cell-based
HeLa S3 [15] = test: Antiproliferative activity against human HeLaS3 cells assessed as nuclear chromatin condensation at 10 uM after 24 hrs by Hoechst-33258 staining-based fluorescent microscopic analysis; assay type: functional, cell-based; outline: as §3
HCT-15 [16] = test: Induction of apoptosis in human HCT15 cells assessed as late apoptotic cells at 5 uM by annexin V-FITC/propidium iodide staining-based flow cytometric analysis; assay type: functional, cell-based; conditions: TDE = time-dependent effect
Outline: (§5)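 HCT-15 cells at 5 × 10^4 cells/mL precultured 24 h, then given 5.0 μM in DMSO or DMSO alone (final 0.1%) for 3, 6, 12 or 24 h. Adherent cells trypsinized, pooled, stained with annexin V-FITC and PI, and analysed by flow cytometry. Early apoptosis = annexin V+/PI−; late = annexin V+/PI+. Three independent experiments, mean ± SD.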

HCT-15 [17] = test: Antiproliferative activity against human HCT15 cells assessed as effect on cell morphology after 24 hrs by light microscopic analysis; assay type: functional, cell-based; outline: as §4
HCT-15 [18] = test: Induction of apoptosis in human HCT15 cells at 5 uM after 12 hrs in presence of caspase-8 inhibitor z-IETD-fmk by annexin V-FITC/propidium iodide staining-based flow cytometric analysis; assay type: functional, cell-based
Outline: (§6)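 HCT-15 cells at 5 × 10^4 cells/mL precultured 24 h, then given z-VAD-fmk, z-IETD-fmk or z-LEHD-fmk at 50 μM for 30 min before 5.0 μM compound in DMSO (DMSO final 0.1%). Annexin V-FITC/PI staining read by flow cytometry. Three independent experiments, mean ± SD; one-way ANOVA with Bonferroni post hoc tests.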

HCT-15 [19] = test: Induction of apoptosis in human HCT15 cells at 5 uM after 12 hrs in presence of caspase-9 inhibitor z-LEHD-fmk by annexin V-FITC/propidium iodide staining-based flow cytometric analysis; assay type: functional, cell-based; outline: as §6
NCI-H28 [20] = test: Antiproliferative activity against human NCI-H28 cells assessed as effect on cell morphology up to 10 uM after 24 hrs by light microscopic analysis; assay type: functional, cell-based; outline: as §4
HCT-15 [21] = test: Induction of apoptosis in human HCT15 cells assessed as effect on cell morphology at 5 uM in presence of caspase-8 inhibitor z-IETD-fmk by light microscopic analysis; assay type: functional, cell-based
HCT-15 [22] = test: Induction of apoptosis in human HCT15 cells assessed as effect on cell morphology at 5 uM in presence of caspase-9 inhibitor z-LEHD-fmk by light microscopic analysis; assay type: functional, cell-based
NCI-H28 [23] = test: Antiproliferative activity against human NCI-H28 cells assessed as effect on cell morphology after 24 hrs by light microscopic analysis; assay type: functional, cell-based; outline: as §4
MCF7 [24] = test: Antiproliferative activity against human MCF7 cells assessed as effect on cell morphology after 24 hrs by light microscopic analysis; assay type: functional, cell-based; outline: as §4
HCT-15 [25] = test: Antitumor activity against human HCT15 cells xenografted in BALB/c nu/nu athymic mouse assessed as tumor growth inhibition at 25 mg/kg/day administered intratumorally on day 0, 2, 4, 6, 8 and 10 measured on day 28 post dose relative to control; assay type: functional; conditions: read-out: TGI; outline: as §2
HCT-15 [26] = test: Antiproliferative activity against human HCT15 cells assessed as effect on cell adhesion after 24 hrs by light microscopic analysis; assay type: functional, cell-based; outline: as §4
HCT-15 [27] = test: Induction of apoptosis in human HCT15 cells assessed as early apoptotic cells at 5 uM after 3 hrs by annexin V-FITC/propidium iodide staining-based flow cytometric analysis relative to control; assay type: functional; outline: as §5
Mus musculus = test: Toxicity in BALB/c nu/nu athymic mouse xenografted with human HCT15 cells assessed as body weight loss at 5 to 25 mg/kg administered intratumorally treated on day 0, 2, 4, 6, 8 and 10 measured every second day for 28 days; assay type: organism-based; conditions: in vivo, other, 672 h; outline: as §2
MCF7 [28] = test: Antiproliferative activity against human MCF7 cells assessed as effect on cell adhesion up to 10 uM after 24 hrs by light microscopic analysis; assay type: functional, cell-based; outline: as §4
HCT-15 [29] = test: Induction of apoptosis in human HCT15 cells assessed as effect on cell adhesion at 5 uM in presence of caspase-9 inhibitor z-LEHD-fmk by light microscopic analysis; assay type: functional, cell-based
HCT-15 [30] = test: Induction of apoptosis in human HCT15 cells assessed as effect on cell morphology at 5 uM in presence of pan-caspase inhibitor z-VAD-fmk by light microscopic analysis; assay type: functional, cell-based
HeLa S3 [31] = test: Antiproliferative activity against human HeLaS3 cells assessed as effect on cell morphology after 24 hrs by light microscopic analysis; assay type: functional, cell-based; outline: as §4
HeLa S3 [32] = test: Antiproliferative activity against human HeLaS3 cells assessed as effect on cell morphology up to 10 uM after 24 hrs by light microscopic analysis; assay type: functional, cell-based; outline: as §4
MCF7 [33] = test: Antiproliferative activity against human MCF7 cells after 24 hrs by WST-1 assay; assay type: functional, cell-based; conditions: MCF7, 24 h; outline: as §1
HCT-15 [34] = test: Induction of apoptosis in human HCT15 cells assessed as early apoptotic cells at 5 uM after 24 hrs by annexin V-FITC/propidium iodide staining-based flow cytometric analysis relative to control; assay type: functional; outline: as §5
HCT-15 [35] = test: Induction of apoptosis in human HCT15 cells at 5 uM after 12 hrs in presence of pan-caspase inhibitor z-VAD-fmk by annexin V-FITC/propidium iodide staining-based flow cytometric analysis (reference value: 64%); assay type: functional; outline: as §6
HCT-15 [36] = test: Induction of apoptosis in human HCT15 cells assessed as early apoptotic cells at 5 uM after 6 hrs by annexin V-FITC/propidium iodide staining-based flow cytometric analysis relative to control; assay type: functional; outline: as §5
HCT-15 [37] = test: Antiproliferative activity against human HCT15 cells assessed as effect on cell adhesion up to 10 uM after 24 hrs by light microscopic analysis; assay type: functional, cell-based; outline: as §4
MCF7 [38] = test: Antiproliferative activity against human MCF7 cells assessed as fragmentation of nuclei at 10 uM after 24 hrs by Hoechst-33258 staining-based fluorescent microscopic analysis; assay type: functional, cell-based; outline: as §3
HCT-15 [39] = test: Antiproliferative activity against human HCT15 cells assessed as effect on cell morphology up to 10 uM after 24 hrs by light microscopic analysis; assay type: functional, cell-based; outline: as §4
HCT-15 [40] = test: Induction of apoptosis in human HCT15 cells assessed as effect on cell adhesion at 5 uM in presence of pan-caspase inhibitor z-VAD-fmk by light microscopic analysis; assay type: functional, cell-based
MCF7 [41] = test: Antiproliferative activity against human MCF7 cells assessed as nuclear chromatin condensation at 10 uM after 24 hrs by Hoechst-33258 staining-based fluorescent microscopic analysis; assay type: functional, cell-based; outline: as §3
HeLa S3 [42] = test: Antiproliferative activity against human HeLaS3 cells assessed as effect on cell adhesion after 24 hrs by light microscopic analysis; assay type: functional, cell-based; outline: as §4
HCT-15 [43] = test: Induction of apoptosis in human HCT15 cells assessed as early apoptotic cells at 5 uM after 12 hrs by annexin V-FITC/propidium iodide staining-based flow cytometric analysis relative to control; assay type: functional; outline: as §5
MCF7 [44] = test: Antiproliferative activity against human MCF7 cells assessed as effect on cell morphology up to 10 uM after 24 hrs by light microscopic analysis; assay type: functional, cell-based; outline: as §4

COc1cc(CCN(C)C)c2sc3c(O)c(OC)cc(CCN(C)C)c3ssc2c1O [LISSOCLIBADIN 4]
17.8 µM: IC50 (HeLa S3 [2])
17.2 µM: IC50 (HCT-15 [1])

COc1c(OC)c2c(c(CCN(C)C)c1SC)Sc1c(OC)c(OC)c(SC)c(CCN(C)C)c1S2 [LISSOCLIBADIN 3]
13.2 µM: IC50 (HCT-15 [1])
16 µM: IC50 (HeLa S3 [2])

COc1c(OC)c2c(c(CCN(C)C)c1SC)SSc1c(CCN(C)C)c(SC)c(OC)c(OC)c1Sc1c(OC)c(OC)c(SC)c(CCN(C)C)c1S2 [LISSOCLIBADIN 1]
43%: Activity (HCT-15 [43])
inactive: TGI (HCT-15 [3])
60%: inhibition in vivo at 25 mg/kg/day (HCT-15 [25])
4 µM: IC50 (HCT-15 [1])
6.3 µM: IC50 (HeLa S3 [2])
active: Activity (NCI-H28 [4]) | Activity (NCI-H28 [6]) | Activity (NCI-H28 [7]) | Activity (MCF7 [8]) Dose-dependent effect | Activity (HCT-15 [9]) | Activity (HeLa S3 [10]) | Activity (HeLa S3 [11]) | Activity (NCI-H28 [12]) Dose-dependent effect | Activity (HCT-15 [13]) | Activity (HCT-15 [14]) | Activity (HeLa S3 [15]) | Activity (HCT-15 [16]) Tde | Activity (HCT-15 [17]) Dose-dependent effect | Activity (HCT-15 [18]) | Activity (HCT-15 [19]) | Activity (NCI-H28 [20]) | Activity (HCT-15 [21]) | Activity (HCT-15 [22]) | Activity (NCI-H28 [23]) Dose-dependent effect | Activity (MCF7 [24]) Dose-dependent effect | Activity (HCT-15 [26]) Dose-dependent effect | Activity (MCF7 [28]) | Activity (HCT-15 [29]) | Activity (HCT-15 [30]) | Activity (HeLa S3 [31]) Dose-dependent effect | Activity (HeLa S3 [32]) | Activity (HCT-15 [37]) | Activity (MCF7 [38]) | Activity (HCT-15 [39]) | Activity (HCT-15 [40]) | Activity (MCF7 [41]) | Activity (HeLa S3 [42]) Dose-dependent effect | Activity (MCF7 [44])
40%: Activity (HCT-15 [34])
7.1 µM: IC50 (NCI-H28 [5])
37%: Activity (HCT-15 [36])
11%: Activity (HCT-15 [27]) | Activity (HCT-15 [35])
Non-Toxic: Activity (Mus musculus)
7.6 µM: IC50 (MCF7 [33])
